Data published in ChEMBL document CHEMBL4177755, “Combating Drug-Resistant Fungi with Novel Imperfectly Amphipathic Palindromic Peptides” (J Med Chem, 2018).
Converted amounts (≈) assume the structure as drawn. The source made the active and inactive calls. The calls are words filed in the database; no cut-off is given here.

Tests used:
Candida albicans [1] = experiment: Antifungal activity against fluconazole-resistant Candida albicans 56214 after 48 hrs by broth microdilution method; assay type: functional; details: Candida albicans, 56214, 48 h
In short: (§1)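 Modified CLSI M27-A2 broth microdilution. Yeast at (0.5−1) × 10^3 CFU/mL in MOPS-buffered RPMI 1640 was mixed 1:1 with peptide serially diluted in 0.2% BSA and incubated 48 h at 28 °C. Absorbance was read at 492 nm; MIC is the lowest concentration inhibiting 95% of growth. Triplicate, three biological replicates.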

Candida parapsilosis [2] = experiment: Fungicidal activity against Candida parapsilosis cgmcc 2.3989 after 96 hrs; assay type: functional; details: Lodderomyces parapsilosis, cgmcc 2.3989, 96 h; read-out: MFC99.9
In short: (§2)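 Wells from the 48 h, 28 °C RPMI 1640/MOPS microdilution plates were plated on YM agar and incubated a further 48 h at 28 °C. MFC is the lowest concentration killing at least 99.9% of cells. Run in triplicate with three biological replicates.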

Candida albicans [3] = experiment: Fungicidal activity against Candida albicans isolated from alveolar fluid after 96 hrs; assay type: functional; details: read-out: MFC99.9
In short: (§3)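 After the 48 h, 28 °C broth microdilution in MOPS-buffered RPMI 1640 (inoculum (0.5−1) × 10^3 CFU/mL), 50 μL from each well was plated on YM agar for a further 48 h at 28 °C. MFC is the lowest concentration killing at least 99.9% of cells. Triplicate, three biological replicates.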

Candida albicans [4] = experiment: Antifungal activity against Candida albicans SP3876 after 48 hrs by broth microdilution method; assay type: functional; details: SP3876, 48 h; in short: as §1
Candida albicans [5] = experiment: Antifungal activity against Candida albicans cgmcc 2.2086 after 48 hrs by broth microdilution method; assay type: functional; details: cgmcc 2.2086, 48 h; in short: as §1
Candida albicans [6] = experiment: Antifungal activity against Candida albicans cgmcc 2.2086 in presence of NH4Cl by broth dilution method; assay type: functional
Candida albicans [7] = experiment: Fungicidal activity against Candida albicans SP3876 after 96 hrs; assay type: functional; details: SP3876, 96 h, read-out: MFC99.9; in short: as §3
Pichia kudriavzevii [8] = experiment: Fungicidal activity against Candida krusei cgmcc 2.1857 after 96 hrs; assay type: functional; details: cgmcc 2.1857, 96 h, read-out: MFC99.9; in short: as §2
Candida tropicalis [9] = experiment: Fungicidal activity against Candida tropicalis cgmcc 2.1975 after 96 hrs; assay type: functional; details: cgmcc 2.1975, 96 h, read-out: MFC99.9; in short: as §2
Pichia kudriavzevii [10] = experiment: Antifungal activity against Candida krusei cgmcc 2.1857 after 48 hrs by broth microdilution method; assay type: functional; details: cgmcc 2.1857, 48 h
In short: (§4)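 Modified CLSI M27-A2 broth microdilution. Yeast were suspended in MOPS-buffered RPMI 1640 at a final (0.5−1) × 10^3 CFU/mL and mixed 1:1 with peptide serially diluted in 0.2% BSA. Plates were incubated 48 h at 28 °C and read at A492. MIC is the lowest concentration giving 95% inhibition. Run in triplicate with three biological replicates.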

Candida albicans [11] = experiment: Fungicidal activity against Candida albicans cgmcc 2.2086 after 96 hrs; assay type: functional; details: cgmcc 2.2086, 96 h, read-out: MFC99.9; in short: as §3
Candida albicans [12] = experiment: Fungicidal activity against Candida albicans 58288 after 96 hrs; assay type: functional; details: Candida albicans, 58288, 96 h; read-out: MFC99.9; in short: as §3
Candida albicans [13] = experiment: Antifungal activity against Candida albicans 14936 after 48 hrs by broth microdilution method; assay type: functional; details: Candida albicans, 14936, 48 h; in short: as §1
Lipid bilayer [14] = experiment: Binding affinity to phosphatidylcholine/phosphatidylethanolamine/phosphatidylinositol/ergosterol large unilamellar vesicle assessed as induction of calcein leakage at 2 to 32 uM after 15 mins by spectrofluorophotometric method
In short: (§5)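 Large unilamellar vesicles were made from PG/CL/PE (2:1:7), PC/PE/PI/ergosterol (5:4:1:2) or PC/cholesterol (10:1), loaded with 70 mM calcein in Tris/NaCl/EDTA buffer at pH 7.4, frozen and thawed 20 times, and extruded through 100 nm filters. Free dye was removed by gel filtration, and peptide-induced calcein release was measured.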

Candida albicans [15] = experiment: Disruption of cytoplasmic membrane electrical potential in Candida albicans cgmcc 2.2086 at MFC after 800 secs by DiSC3-5 dye-based fluorescence spectrophotometric method; assay type: functional, organism-based
In short: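 Cells were loaded with the membrane potential-sensitive dye DiSC3-5, and its release on peptide treatment (various concentrations, including 1× MBC/MFC) was monitored as increasing fluorescence over 800 s.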

Candida albicans [16] = experiment: Antifungal activity against fluconazole-resistant Candida albicans 56452 after 48 hrs by broth microdilution method; assay type: functional; details: Candida albicans, 56452, 48 h; in short: as §1
Candida albicans [17] = experiment: Antifungal activity against Candida albicans SP3902 after 48 hrs by broth microdilution method; assay type: functional; details: SP3902, 48 h; in short: as §1
Candida albicans [18] = experiment: Antifungal activity against Candida albicans cgmcc 2.2086 in presence of 25% human heat-inactivated serum by broth dilution method; assay type: functional
Candida albicans [19] = experiment: Antifungal activity against Candida albicans isolated from alveolar fluid after 48 hrs by broth microdilution method; assay type: functional; in short: as §1
Candida albicans [20] = experiment: Fungicidal activity against fluconazole-resistant Candida albicans 56214 after 96 hrs; assay type: functional; details: Candida albicans, 56214, 96 h; read-out: MFC99.9; in short: as §3
Candida parapsilosis [21] = experiment: Antifungal activity against Candida parapsilosis cgmcc 2.3989 after 48 hrs by broth microdilution method; assay type: functional; details: Lodderomyces parapsilosis, cgmcc 2.3989, 48 h; in short: as §4
Candida albicans [22] = experiment: Antifungal activity against Candida albicans SP3931 after 48 hrs by broth microdilution method; assay type: functional; details: SP3931, 48 h; in short: as §1
Candida albicans [23] = experiment: Antifungal activity against Candida albicans cgmcc 2.2086 in presence of MgCl2 by broth dilution method; assay type: functional
Candida albicans [24] = experiment: Antifungal activity against Candida albicans cgmcc 2.2086 in presence of 12.5% human heat-inactivated serum by broth dilution method; assay type: functional
Candida albicans [25] = experiment: Antifungal activity against fluconazole-resistant Candida albicans 17546 after 48 hrs by broth microdilution method; assay type: functional; details: Candida albicans, 17546, 48 h; in short: as §1
Candida albicans [26] = experiment: Antifungal activity against Candida albicans SP3903 after 48 hrs by broth microdilution method; assay type: functional; details: SP3903, 48 h; in short: as §1
Candida albicans [27] = experiment: Antifungal activity against Candida albicans cgmcc 2.2086 in presence of CaCl2 by broth dilution method; assay type: functional
Lipid bilayer [28] = experiment: Binding affinity to phosphatidylcholine/cholesterol large unilamellar vesicle assessed as induction of calcein leakage at 2 to 32 uM after 15 mins by spectrofluorophotometric method; details: 0.25 h; in short: as §5
Candida albicans [29] = experiment: Antifungal activity against Candida albicans cgmcc 2.2086 in presence of NaCl by broth dilution method; assay type: functional
Candida albicans [30] = experiment: Antifungal activity against Candida albicans cgmcc 2.2086 in presence of KCl by broth dilution method; assay type: functional
Candida tropicalis [31] = experiment: Antifungal activity against Candida tropicalis cgmcc 2.1975 after 48 hrs by broth microdilution method; assay type: functional; details: cgmcc 2.1975, 48 h; in short: as §4
Candida albicans [32] = experiment: Fungicidal activity against Candida albicans SP3903 after 96 hrs; assay type: functional; details: SP3903, 96 h, read-out: MFC99.9; in short: as §3
Candida albicans [33] = experiment: Antifungal activity against Candida albicans 58288 after 48 hrs by broth microdilution method; assay type: functional; details: Candida albicans, 58288, 48 h; in short: as §1
Candida albicans [34] = experiment: Fungicidal activity against fluconazole-resistant Candida albicans 56452 after 96 hrs; assay type: functional; details: Candida albicans, 56452, 96 h; read-out: MFC99.9; in short: as §3
Candida albicans [35] = experiment: Antifungal activity against Candida albicans cgmcc 2.2086 in presence of 50% human heat-inactivated serum by broth dilution method; assay type: functional
Candida albicans [36] = experiment: Antifungal activity against Candida albicans cgmcc 2.2086 in presence of ZnCl2 by broth dilution method; assay type: functional
Candida albicans [37] = experiment: Fungicidal activity against fluconazole-resistant Candida albicans 17546 after 96 hrs; assay type: functional; details: Candida albicans, 17546, 96 h; read-out: MFC99.9; in short: as §3
Candida albicans [38] = experiment: Antifungal activity against Candida albicans cgmcc 2.2086 in presence of FeCl3 by broth dilution method; assay type: functional
Candida albicans [39] = experiment: Fungicidal activity against Candida albicans SP3931 after 96 hrs; assay type: functional; details: SP3931, 96 h, read-out: MFC99.9; in short: as §3
Candida albicans [40] = experiment: Fungicidal activity against Candida albicans 14936 after 96 hrs; assay type: functional; details: Candida albicans, 14936, 96 h; read-out: MFC99.9; in short: as §3
Candida albicans [41] = experiment: Fungicidal activity against Candida albicans SP3902 after 96 hrs; assay type: functional; details: SP3902, 96 h, read-out: MFC99.9; in short: as §3

With `OC(Cn1cncn1)(Cn1cncn1)c1ccc(F)cc1F` [FLUCONAZOLE] the MIC95 (Candida albicans [1]) was > 64 µM, the MFC (Candida parapsilosis [2]) was 8 µM (≈ 2.45 µg/mL) and the MFC (Candida albicans [3]) was 8 µM (≈ 2.45 µg/mL). For the same molecule, the MIC95 (Candida albicans [4]) was > 64 µM, the MIC95 (Candida albicans [5]) was 1 µM (≈ 0.306 µg/mL) and the MIC (Candida albicans [6]) was 1 µM. For the same molecule, the MFC (Candida albicans [7]) was > 64 µM, the MFC (Pichia kudriavzevii [8]) was 64 µM (≈ 19.6 µg/mL) and the MFC (Candida tropicalis [9]) was 32 µM (≈ 9.8 µg/mL). The MIC95 (Pichia kudriavzevii [10]) was 64 µM (≈ 19.6 µg/mL), the MFC (Candida albicans [11]) was 2 µM (≈ 0.613 µg/mL) and the MFC (Candida albicans [12]) was > 64 µM. The MIC95 (Candida albicans [13]) was 32 µM (≈ 9.8 µg/mL), the Activity (Lipid bilayer [14]) was “inactive” and the Activity (Candida albicans [15]) was “inactive”. For the same molecule, the MIC95 (Candida albicans [16]) was > 64 µM, the MIC95 (Candida albicans [17]) was 16 µM (≈ 4.9 µg/mL) and the MIC (Candida albicans [18]) was 1 µM. For the same molecule, the MIC95 (Candida albicans [19]) was 2 µM (≈ 0.613 µg/mL), the MFC (Candida albicans [20]) was > 64 µM and the MIC95 (Candida parapsilosis [21]) was 4 µM (≈ 1.23 µg/mL). For the same molecule, the MIC95 (Candida albicans [22]) was 1 µM (≈ 0.306 µg/mL), the MIC (Candida albicans [23]) was 1 µM and the MIC (Candida albicans [24]) was 1 µM. For the same molecule, the MIC95 (Candida albicans [25]) was > 64 µM, the MIC95 (Candida albicans [26]) was 16 µM (≈ 4.9 µg/mL) and the MIC (Candida albicans [27]) was 1 µM. For the same molecule, the Activity (Lipid bilayer [28]) was “Not Active”, the MIC (Candida albicans [29]) was 1 µM and the MIC (Candida albicans [30]) was 1 µM. For the same molecule, the MIC95 (Candida tropicalis [31]) was 4 µM (≈ 1.23 µg/mL), the MFC (Candida albicans [32]) was 64 µM (≈ 19.6 µg/mL) and the MIC95 (Candida albicans [33]) was 8 µM (≈ 2.45 µg/mL). The MFC (Candida albicans [34]) was > 64 µM, the MIC (Candida albicans [35]) was 2 µM and the MIC (Candida albicans [36]) was 1 µM. For the same molecule, the MFC (Candida albicans [37]) was > 64 µM, the MIC (Candida albicans [38]) was 1 µM and the MFC (Candida albicans [39]) was 64 µM (≈ 19.6 µg/mL). The MFC (Candida albicans [40]) was > 64 µM and the MFC (Candida albicans [41]) was > 64 µM.
